From the EternaBench riboswitch data

Tested on: MS2 coat protein
Assay: apparent Kd, MS2 coat protein; higher = weaker binding; RNA-MaP array; FMN 200 µM where present
In short: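 SNAP-549-labelled MS2 coat protein, doubled from 0.7 or 1.5 nM to 3 µM, was titrated over designs transcribed by stalled E. coli RNA polymerase on Illumina sequencing-chip clusters. Titrations were run without and then with constant ligand in 100 mM Tris-HCl pH 7.5, 80 mM KCl, 4 mM MgCl2, BSA, DTT, yeast tRNA and Tween-20. The apparent Kd is the median of filtered per-cluster fits to green signal normalised to red-channel RNA signal and control-cluster median Fmax.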

[1] = designed as: OFF switch for flavin mononucleotide, no ligand
[2] = ligand present: flavin mononucleotide, designed as: OFF switch for flavin mononucleotide
[3] = designed as: ON switch for flavin mononucleotide, no ligand
[4] = ligand present: flavin mononucleotide, designed as: ON switch for flavin mononucleotide

| Sequence | apparent Kd [1] | apparent Kd [2] | apparent Kd [3] | apparent Kd [4] |
| --- | --- | --- | --- | --- |
| UUUUUUGUUGUGAGGAUAUCGUAUUUUUUUUGUUACGAGAAGGCACAUGAGGAUCACCCAUGUUUCUUGAUGUU | 13.6 nM | 28.6 nM | – | – |
| AAGCCACAUGAGGAUCACCCAUGUAUUUGACAGCGAGGAUAUGGGCCGCCAUGACGAGCACCAGAAGGCGCUGGUA | – | – | 20.9 nM | 16.3 nM |
| UUAAUUAUACAAGGAUAUCUAUUGUUGUUUCGACAUACAUGAGGAUCACCCAUGUUAGUAUGUUUAGAGAAGGUGUAUUUUCAG | – | – | 29 nM | 25.7 nM |
| AAACGCCAACAUGAGGAUCACCCAUGUUCUAGUUUAGGGUCGCAGGAUAUGACUUCGAAGCUUAGUCAGAAGGGUGAAUCCACA | – | – | 14.5 nM | 10.5 nM |
| UAUUUAAUCUCAGGAUAUAACAUUACAUACAAAUUAGAAGGGAGAACAUGAGGAUCACCCAUGUACAUGAGGAUCACCCAUGUU | – | – | 692 nM | 576 nM |
| CCAGCAACAUGAGGAUCACCCAUGUAGGAUAUCGCUAUUGUAAUCAUGAAACAUGAUUACAAUAGCGAGAAGGACAUAUGCUGG | 6.31 nM | 10.1 nM | – | – |
| AUCAGCUUGACAGGAUAUACAUCACUGCGAAAGCAGUGUAUCUUAAUAACAUGAGGAUCACCCAUGUAGAAGGGUCGAGCUGAU | 18.4 nM | 32.6 nM | – | – |
| GAAUAAUUGAUCCAAUUUAACUACAUGAGGAUCACCCAUGUGCAGGAUAUCGUAAUAUUUAAUUACGAGAAGGGCAAGAACGGU | 366 nM | 516 nM | – | – |
| GAUCAAAACACUCCUUACACUACAUGAGGAUCACCCAUGUAGCAGGAUAUCAUUGCUCCUCGCUGUGAGAAGGGCUACGGGCGG | 8.92 nM | 15.6 nM | – | – |
| UUUGGGUGGCUGGAGGAUAUUCUUGUGGUUACAUGAGGAUCACCCAUGUGUCGCGCGGUGCGCGAGGAGAAGGCUGGCGGCCGUU | – | – | 411 nM | 128 nM |
| GUAUCUUAUGAGAAGGCGAUCAUGAAACAUGAUCGAGGAUAUCAUGUAAACAUGAGGAUCACCCAUGUAUGGGUAUUAUGGUAU | – | – | 95 nM | 80.2 nM |
| UUAUGCUUUGAGAAGGUUCAAACUACAUAUUGCGCACAUGAGGAUCACCCAUGUUGGUGAAUAAGAAAGGAUAUUAGACUGUGC | 267 nM | 165 nM | – | – |
| GUGUACAGAGGAUAUACAUAAGCUAGGAAACUAGCAAACUCACAUGAGGAUCACCCAUGUAGAAGGCUGUACAC | 48 nM | 257 nM | – | – |
| GACGUGUGAGGAUAUCCGAUGCCGGUCCGGAAGGUUCGGGUGGAGAAGGCACAUGAGGAUCACCCAUGUGUAAG | 18 nM | 26.5 nM | – | – |
| UGGAUGGUAUGAGGAUAUGCGCGCGAAACGCGCGCAGAAGGCAUGUCAAUAGACAUGAGGAUCACCCAUGUAUUAUCCAUCCAC | – | – | 192 nM | 13 nM |
| AGCAAGUAUACAUGAGGAUCACCCAUGUUUGAUAGGGUUUUCAGAAGGUACAAUUUGAGAUAGAGUAAGGAUAUGAAAUAUGCG | – | – | 182 nM | 56.3 nM |
| UUUGCAACAUGAGGAUCACCCAUGUAGGAUAUCGCUAUUGUAAUCAUGAAACAUGAUUACAAUAGCGAGAAGGACAUAUGUCCC | 7.56 nM | 8.59 nM | – | – |
| UGGUGGUAGCAGGAUAUGCUUGUUGUGUAGUUUGCAGAAGGGCUAACAUGAGGAUCACCCAUGUAAGAGGUGUU | 331 nM | 162 nM | – | – |
| UUUAUAUUCAGAGGAUAUUAAAGUAGUAUAACAUAAGAAGGCUGUUUGUUUUGUAAAGUAAUUCUACAUGAGGAUCACCCAUGU | – | – | 20.9 nM | 17 nM |
| GCACGGUAAGUGAGGAUAUACCUCUGGAUACAGAGGUAGAAGGCACAUGAGGAUCACCCAUGUCUAAGCCGUGC | 17.1 nM | 24.1 nM | – | – |
| GGUGCGUAUGUGAGGAUAUGCUGGUCCUUGGAUCCGCAGAAGGCACAUGAGGAUCACCCAUGUGGUGUCGUACC | 299 nM | 27.6 nM | – | – |
| GUAGCAUACCGAGGAUAUUCAUACCGAAAACGGACAUGAGGAUCACCCAUGUGGCGAAAGCCUUGGGAGAAGGCGGAAUGCUAC | – | – | 592 nM | 26.2 nM |
| UCAUGUUAAGGAUAUACAUGAGGAUCACCCAUGUUUGUUCAAAAUCUUAGAUCCCAAUGUAGAAGGUGGCUGUA | 75.8 nM | 75.4 nM | – | – |
| CGCAUGUAAGGAUAUUAGUAGUAGUCAGAAUAGACUAUUACUGAGAAGGUACAUGAGGAUCACCCAUGUUAGCG | 117 nM | 592 nM | – | – |
| AGGUAAGACUUAAUUGUGCUGGUGAGAAGGCAAAUGGUUGUGACCAACAUGAGGAUCACCCAUGUUGAGGAUAUCAUCGGUAUC | 86.2 nM | 361 nM | – | – |
| GUGAUACAUGAGGAUCACCCAUGUCAGGAUAUGAUACUAUGUACUUCGGUACAUAGUAUCAGAAGGGACAGUGA | 138 nM | 92.5 nM | – | – |
| GCACGGUAUGUAGGAUAUGCAUAGCAUUGCUAUGCAGAAGGACAUGAGGAUCACCCAUGUAUGUAUUCCAUACUAAUCCCGUGA | 5.72 nM | 5.98 nM | – | – |
